The values below come from ChEMBL document CHEMBL4819084, “Discovery of 3,5-dimethylisoxazole derivatives as novel, potent inhibitors for bromodomain and extraterminal domain (BET) family” (Bioorg Med Chem, 2021).

Each structure is given as a SMILES string.

For data set [1], the system named is MCF7. As to the kind of experiment: Antiproliferative activity against human MCF7 cells assessed as inhibition of cell proliferation at 2 uM incubated for 48 hrs by MTT assay relative to control. In kind it is functional. The essentials:
(§1)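 Cryopreserved cells thawed at 37 °C, cultured one day, then seeded at 5000–10,000 cells/well in 96-well plates and left overnight to attach. Compound added at a single concentration or as a gradient series and incubated 48 h. MTT solution added and absorbance read.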
(In general: Tetrazolium dyes change colour on reduction, which living cells bring about.)

Data set [2] deals with CT26. As to the kind of experiment: Antiproliferative activity against […] assessed as inhibition of cell proliferation at 2 uM incubated for 48 hrs by MTT assay relative to control. In kind it is functional. The conditions noted are these: Mus musculus. In short, it runs like this:
as §1

For data set [3], the system named is U-266. Nature of the data set: Antiproliferative activity against human U-266 cells assessed as inhibition of cell proliferation at 0.1 uM incubated for 48 hrs by MTT assay relative to control. In kind it is functional. In short, it runs like this:
as §1

Data set [4] concerns HepG2. As to the kind of experiment: Antiproliferative activity against human HepG2 cells assessed as inhibition of cell proliferation at 2 uM incubated for 48 hrs by MTT assay relative to control. In kind it is functional. The essentials: as §1
The subject of data set [5] is HCT-116. Nature of the data set: Antiproliferative activity against human HCT-116 cells assessed as inhibition of cell proliferation at 2 uM incubated for 48 hrs by MTT assay relative to control. It counts as functional. The essentials: as §1
For data set [6], the target named is Bromodomain-containing protein 4 (Homo sapiens, UniProt O60885). Nature of the data set: Inhibition of BRD4-BD1 (unknown origin) preincubated for 15 mins followed by substrate addition and measured after 1 hr.
Data set [7] is described as follows: Cytotoxicity against human MCF-10A cells assessed as inhibition of cell proliferation at 2 uM incubated for 48 hrs by MTT assay. It counts as cell-based. The essentials: as §1
The subject of data set [8] is CT26. As to the kind of experiment: Antiproliferative activity against […] assessed as inhibition of cell proliferation incubated for 48 hrs by MTT assay. The conditions noted are these: Mus musculus, CT26, 48 h. In kind it is functional, cell-based. The essentials:
as §1

Data set [9] has as its system U-266. Nature of the data set: Antiproliferative activity against human U-266 cells assessed as inhibition of cell proliferation incubated for 48 hrs by MTT assay. It counts as functional, cell-based. The conditions noted are these: U-266, 48 h. In short, it runs like this: as §1
Data set [10] concerns HepG2. Nature of the data set: Antiproliferative activity against human HepG2 cells assessed as inhibition of cell proliferation incubated for 48 hrs by MTT assay. It counts as functional, cell-based. The following applies: HepG2, 48 h. In short, it runs like this:
as §1

As usually defined, the inhibition is the share of the control response that was lost under treatment. In general, IC50 refers to the midpoint of a concentration-inhibition curve.

As for `Cc1noc(C)c1-c1ccc2c(c1)C(c1ccccc1)N(CC(=O)N1CCN(c3ccc4nnc(Cl)n4n3)CC1)C(=O)N2C` (stereo not given), the inhibition at 2 µM in data set [1] came to 33.4%; in [2] it was 27.5%; in data set [4] it was 28.5%; in [5] it was 48.9%. Also, in [3], the inhibition at 0.1 µM worked out at 19.8%. In [6], the IC50 turned out to be 5.6 nM. For the same compound, the inhibition at 48 h, 2 µM in data set [7] is 10.9%.

As to `Cc1noc(C)c1-c1ccc2c(c1)C(c1ccccc1)N(Cc1csc(-c3ccccc3)n1)C(=O)N2C` (stereo not given), the inhibition at 2 µM in data set [1] was found to be 17.5%; in [2], 23.5%; in data set [4], 34%; in data set [5], 28.4%. Besides, the inhibition at 0.1 µM in data set [3] was 10.4%. Also, the inhibition at 48 h, 2 µM in data set [7] is 4.4%.

Take `Cc1noc(C)c1-c1ccc2c(c1)C(c1ccccc1)N(CCCCCN1CCN(c3ccc4nnc(Cl)n4n3)CC1)C(=O)N2C` (stereo not given): the IC50 in data set [8] is 11.8 µM; in data set [9] it was 1.99 µM; in data set [10] it was 14 µM; in data set [6], 8.8 nM. The inhibition at 2 µM in data set [1] worked out at 33.4%; in [2], 33.8%; in data set [4] it was 39.8%; in [5], 39%. In data set [3], the inhibition at 0.1 µM amounted to 48.4%. The inhibition at 48 h, 2 µM in data set [7] turned out to be 9.3%.

Regarding `Cc1noc(C)c1-c1ccc2c(c1)C(c1ccccc1)N(Cc1nnc(-c3ccc(F)cc3)o1)C(=O)N2C` (stereo not given), the inhibition at 2 µM in [1] stood at 26.7%; in data set [2] it was 24%; in data set [4], 52.8%; in data set [5] it was 36.6%. Also, the inhibition at 0.1 µM in data set [3] worked out at 26.8%. The same compound displayed an IC50 in data set [6] of 58 nM. Besides, in [7], the inhibition at 48 h, 2 µM was 0.7%.

In the case of `Cc1noc(C)c1-c1ccc2c(c1)C(c1ccccc1)N(Cc1nc(-c3ccc(F)cc3)cs1)C(=O)N2C` (stereo not given), the inhibition at 2 µM in data set [1] was 27.4%; in data set [2], 16.4%; in [4], 41.1%; in data set [5], 33.3%. Also, the inhibition at 0.1 µM in [3] turned out to be 12.6%. In data set [7], the inhibition at 48 h, 2 µM came to 8.5%.

For the compound `Cc1noc(C)c1-c1ccc2c(c1)C(c1ccccc1)N(CCOCCN1CCN(c3ccc4nnc(Cl)n4n3)CC1)C(=O)N2C` (stereo not given), the IC50 in data set [8] amounted to 22.9 µM; in [9], 3.05 µM; in [10] it was 21 µM; in [6], 12 nM. The inhibition at 2 µM in [1] stood at 34.7%; in data set [2], 25.1%; in data set [4], 36.7%; in data set [5], 18.7%. Also, the inhibition at 0.1 µM in [3] was determined as 29.5%. Also, the inhibition at 48 h, 2 µM in [7] came to 6%.

For `Cc1noc(C)c1-c1ccc2c(c1)C(c1ccccc1)N(Cc1nc(-c3ccccc3)cs1)C(=O)N2C` (stereo not given), the inhibition at 2 µM in data set [1] was found to be 29.1%; in data set [2], 15.5%; in [4], 44.5%; in data set [5], 26.7%. Further, in [3], the inhibition at 0.1 µM is 12.7%. The inhibition at 48 h, 2 µM in data set [7] was 2.7%.

For the compound `Cc1nc(-c2ccccc2)sc1CN1C(=O)N(C)c2ccc(-c3c(C)noc3C)cc2C1c1ccccc1` (stereo not given), the inhibition at 2 µM is 35.1% in data set [1], 20.1% in [2], 29.2% in data set [4] and 28.3% in [5]. The inhibition at 0.1 µM in [3] is 7.19%. For the same compound, the inhibition at 48 h, 2 µM in data set [7] came out at 4.9%.

Take `Cc1noc(C)c1-c1ccc2c(c1)C(c1ccccc1)N(Cc1csc(-c3ccc(F)cc3)n1)C(=O)N2C` (stereo not given): the inhibition at 2 µM in data set [1] is 37.9%; in data set [2] it was 17%; in data set [4], 31.3%; in data set [5], 31.8%. Besides, the inhibition at 0.1 µM in data set [3] is 8.4%. For the same compound, the inhibition at 48 h, 2 µM in data set [7] was determined as 6.8%.

In the case of `Cc1noc(C)c1-c1ccc2c(c1)C(c1ccccc1)N(Cc1ncc(-c3ccccc3)o1)C(=O)N2C` (stereo not given), the inhibition at 2 µM was found to be 34% in data set [1], 21.2% in [2], 50.6% in [4] and 30% in data set [5]. Moreover, the inhibition at 0.1 µM in data set [3] was 15.1%. Further, in data set [6], the IC50 came out at 105 nM. The inhibition at 48 h, 2 µM in data set [7] worked out at 3.7%.

As for `Cc1noc(C)c1-c1ccc2c(c1)C(c1ccccc1)N(CCCCBr)C(=O)N2C` (stereo not given), 13 nM corresponded to half-maximal inhibition in data set [6] (IC50).

Regarding `Cc1noc(C)c1-c1ccc2c(c1)C(c1ccccc1)NC(=O)N2C` (stereo not given), the IC50 in data set [8] turned out to be 36 µM; in data set [9], 35.4 µM; in [10], 18.8 µM; in data set [6] it was 53 nM. For the same compound, the inhibition at 2 µM in [1] was found to be 33.5%; in data set [2] it was 44%; in data set [4], 32.5%; in [5], 27.8%. In data set [3], the inhibition at 0.1 µM amounted to 13.1%. Also, the inhibition at 48 h, 2 µM in data set [7] came to 6.8%.

For the compound `CCS(=O)(=O)Nc1ccc(Oc2ccc(F)cc2F)c(-c2cn(C)c(=O)c3[nH]ccc23)c1` [MIVEBRESIB], the results for the IC50 in data set [8] and in [9] were 48.3 µM and 2.03 µM, respectively.

For `Cc1sc2c(c1C)C(c1ccc(Cl)cc1)=N[C@@H](CC(=O)OC(C)(C)C)c1nnc(C)n1-2`, the IC50 in data set [8] was 28.7 µM; in data set [9], 3.45 µM; in [10], 18.4 µM. The inhibition at 2 µM in data set [1] came to 35.4%; in data set [2] it was 37.9%; in [4] it was 22.2%; in [5] it was 30.3%. Besides, the inhibition at 0.1 µM in data set [3] amounted to 35.7%. The inhibition at 48 h, 2 µM in data set [7] is 6.5%.

For `Cc1noc(C)c1-c1ccc2c(c1)C(c1ccccc1)N(Cc1nnc(-c3ccccc3)s1)C(=O)N2C` (stereo not given), the inhibition at 2 µM was 35.7% in [1], 28.1% in data set [2], 35.2% in data set [4] and 26.9% in data set [5]. Also, in data set [3], the inhibition at 0.1 µM worked out at 20.3%. In data set [6], this compound came in with an IC50 of 74 nM. For the same compound, in data set [7], the inhibition at 48 h, 2 µM came to 3.3%.

For `Cc1noc(C)c1-c1ccc2c(c1)C(c1ccccc1)N(CCCCCCCC(=O)N1CCN(c3ccc4nnc(Cl)n4n3)CC1)C(=O)N2C` (stereo not given), the inhibition at 2 µM in data set [1] was determined as 28.7%; in data set [2], 8.8%; in [4], 13.6%; in [5] it was 14.1%. Also, in [3], the inhibition at 0.1 µM was determined as 8.5%. In [6], the IC50 came out at 37 nM. Besides, the inhibition at 48 h, 2 µM in [7] was 0.5%.

As to `Cc1nc(-c2ccc(F)cc2)sc1CN1C(=O)N(C)c2ccc(-c3c(C)noc3C)cc2C1c1ccccc1` (stereo not given), the inhibition at 2 µM in data set [1] turned out to be 33.4%; in [2] it was 28.8%; in data set [4], 26.4%; in data set [5], 26%. Besides, the inhibition at 0.1 µM in data set [3] stood at 10%. The inhibition at 48 h, 2 µM in data set [7] came out at 6.5%.

Regarding `Cc1noc(C)c1-c1ccc2c(c1)C(c1ccccc1)N(CCCCCCN1CCN(c3ccc4nnc(Cl)n4n3)CC1)C(=O)N2C` (stereo not given), the IC50 in data set [8] worked out at 7.95 µM; in data set [9], 2.12 µM; in data set [10], 9.45 µM; in data set [6], 3.1 nM. Further, the inhibition at 2 µM was 33.1% in data set [1], 20.3% in data set [2], 51.9% in data set [4] and 44.7% in data set [5]. The inhibition at 0.1 µM in [3] was 45.5%. Also, the inhibition at 48 h, 2 µM in data set [7] is 5.3%.

For `Cc1noc(C)c1-c1ccc2c(c1)C(c1ccccc1)N(CCCCCC(=O)N1CCN(c3ccc4nnc(Cl)n4n3)CC1)C(=O)N2C` (stereo not given), the inhibition at 2 µM was 33.6% in data set [1], 25.1% in [2], 30.7% in data set [4] and 38.4% in [5]. Further, the inhibition at 0.1 µM in [3] came out at 31.3%. Further, in data set [6], half-maximal inhibition (IC50) required 9.2 nM. For the same compound, the inhibition at 48 h, 2 µM in data set [7] was determined as 14.7%.

Regarding `Cc1noc(C)c1-c1ccc2c(c1)C(c1ccccc1)N(Cc1nnc(-c3ccccc3)o1)C(=O)N2C` (stereo not given), the IC50 in data set [8] amounted to 21.2 µM; in data set [9] it was 3.45 µM; in [10], 19.5 µM; in data set [6] it was 55 nM. Further, the inhibition at 2 µM in data set [1] stood at 34.1%; in data set [2], 30.1%; in [4], 34.7%; in data set [5], 31.4%. Also, the inhibition at 0.1 µM in data set [3] is 26.7%. Also, the inhibition at 48 h, 2 µM in [7] was found to be 12.4%.
